Measurements taken from ChEMBL document CHEMBL2311290 (J Med Chem, 2013).
Calls of active or inactive are those of the source. The rule behind the calls is not given here.

Legend:
[1] = molecular target: Coagulation factor XI (Homo sapiens) (UniProt P03951); assay: Inhibition of human FXIa assessed as S-2366 hydrolysis at 250 uM after 10 mins by microplate reader analysis
In short: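 Human FXIa at 0.765 nM final in pH 7.4 Tris buffer (150 mM NaCl, 0.1% PEG8000, 0.02% Tween80). It is preincubated 10 min at 37 °C with the agent or solvent, then 345 µM S-2366 is added. Initial rate of A405 increase gives residual activity relative to no-inhibitor control.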

Bos taurus = species: Bos taurus; assay: Inhibition of bovine chymotrypsin at 1.8 mg/ml after 60 secs by spectrophotometry
Blood [2] = assay: Anticoagulant activity in human whole blood assessed as maximum amplitude at 20 ug/ml by thromboelastography (reference value: 59 mm); assay type: functional
In short: (§1)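 Thromboelastography in sodium-citrated human whole blood at 37 °C. 340 µL of blood containing 10 µL of the agent (or high-purity water) is added to a cup holding 20 µL of 200 mM CaCl2 stock, oscillating through 4°45′ at 0.1 Hz. Clot force on a central pin is recorded and read out as R, α, MA and G.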

[3] = molecular target: T1, Serine protease 1 (Bos taurus) (UniProt P00760); assay: Inhibition of bovine trypsin at 1.8 mg/ml after 60 secs by spectrophotometry
T1 sequence (whole entry): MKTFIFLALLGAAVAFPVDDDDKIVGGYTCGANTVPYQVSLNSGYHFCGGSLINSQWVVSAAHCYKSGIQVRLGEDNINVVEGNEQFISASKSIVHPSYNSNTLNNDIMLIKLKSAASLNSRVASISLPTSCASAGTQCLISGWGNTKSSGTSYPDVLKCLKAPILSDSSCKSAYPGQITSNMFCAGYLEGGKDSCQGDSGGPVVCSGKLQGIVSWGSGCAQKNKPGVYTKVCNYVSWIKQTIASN
In short: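 Chromogenic substrate hydrolysis assay of bovine trypsin (72.5 ng/mL in the well) with 80 µM substrate, with substrate level chosen from its KM. Enzyme stock was in 50 mM Tris-HCl pH 7.4, 150 mM NaCl, 0.1% PEG8000, 0.02% Tween80. Fractional residual activity was read spectrophotometrically across at least six serial inhibitor dilutions to derive IC50.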

Plasma [4] = assay: Ratio of concentration required to double clotting time for compound to enoxaparin in human plasma; assay type: functional
Blood [5] = assay: Anticoagulant activity in human whole blood assessed as angle alpha at 190 ug/ml by thromboelastography (reference value: 56.4 deg); assay type: functional; in short: as §1
Coagulation factor X = Coagulation factor X (Homo sapiens, UniProt P00742); assay: Inhibition of human FXa after 60 secs by spectrophotometry
Sequence of Coagulation factor X (P00742 41-179 limits assumed): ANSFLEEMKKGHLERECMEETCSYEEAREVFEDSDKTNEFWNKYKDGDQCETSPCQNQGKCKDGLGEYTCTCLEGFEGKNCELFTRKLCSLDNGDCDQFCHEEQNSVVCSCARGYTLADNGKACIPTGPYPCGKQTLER
Sequence of Coagulation factor X (P00742 235-488 limits assumed): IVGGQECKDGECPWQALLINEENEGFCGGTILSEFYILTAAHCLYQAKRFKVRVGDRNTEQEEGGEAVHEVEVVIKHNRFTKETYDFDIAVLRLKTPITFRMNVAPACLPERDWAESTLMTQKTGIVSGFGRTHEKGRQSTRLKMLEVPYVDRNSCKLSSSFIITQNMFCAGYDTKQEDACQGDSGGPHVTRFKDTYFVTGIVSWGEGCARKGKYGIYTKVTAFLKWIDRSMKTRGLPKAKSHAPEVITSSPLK

Plasma [6] = assay: Anticoagulant activity in human plasma assessed as concentration required to double […] prothrombin time; assay type: functional
In short: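 Prothrombin time is a one-stage recalcification assay read on a fibrometer. 10 µL of the agent is made up to 100 µL with citrated human plasma and incubated 30 s at 37 °C. Clotting is started with 200 µL of prewarmed thromboplastin-D. A quadratic trend line of clotting time versus concentration gives the concentration that doubles clotting time. Water or organic vehicle serves as the blank.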

Blood [7] = assay: Anticoagulant activity in human whole blood assessed as clot formation time at 20 ug/ml by thromboelastography (reference value: 6.0 mins); assay type: functional; in short: as §1
Blood [8] = assay: Anticoagulant activity in human whole blood assessed as clot formation time at 135 ug/ml by thromboelastography (reference value: 6.0 mins); assay type: functional; in short: as §1
Blood [9] = assay: Anticoagulant activity in human whole blood assessed as maximum amplitude at 280 ug/ml by thromboelastography (reference value: 59 mm); assay type: functional; in short: as §1
Blood [10] = assay: Anticoagulant activity in human whole blood assessed as maximum amplitude at 190 ug/ml by thromboelastography (reference value: 59 mm); assay type: functional; in short: as §1
[11] = molecular target: T2, Coagulation factor VII (Homo sapiens) (UniProt P08709); assay: Inhibition of human FVIIa at 3.7 mg/ml after 60 secs by spectrophotometry
T2 sequence (whole entry): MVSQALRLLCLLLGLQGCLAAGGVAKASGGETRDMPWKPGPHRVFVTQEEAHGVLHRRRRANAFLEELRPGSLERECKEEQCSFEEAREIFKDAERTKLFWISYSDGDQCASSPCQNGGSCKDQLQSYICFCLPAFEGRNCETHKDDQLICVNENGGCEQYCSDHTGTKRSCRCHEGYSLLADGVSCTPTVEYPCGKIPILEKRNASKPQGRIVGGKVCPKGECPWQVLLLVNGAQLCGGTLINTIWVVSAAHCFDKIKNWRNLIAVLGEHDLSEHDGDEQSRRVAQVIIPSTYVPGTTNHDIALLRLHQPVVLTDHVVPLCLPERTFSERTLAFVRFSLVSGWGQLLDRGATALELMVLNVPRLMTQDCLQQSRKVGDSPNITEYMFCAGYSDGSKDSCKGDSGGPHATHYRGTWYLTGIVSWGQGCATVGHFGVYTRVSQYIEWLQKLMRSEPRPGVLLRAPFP
In short: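 Chromogenic hydrolysis with at least six serial concentrations of the agent and spectrophotometric residual activity. Factor VIIa was 8 nM with 1000 µM Spectrozyme FVIIa plus 40 nM recombinant tissue factor. Bovine chymotrypsin was 500 ng/mL with 240 µM Spectrozyme CTY.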

Blood [12] = assay: Anticoagulant activity in human whole blood assessed as clot formation time at 280 ug/ml by thromboelastography (reference value: 6.0 mins); assay type: functional; in short: as §1
[13] = molecular target: T3, Coagulation factor XII (Homo sapiens) (UniProt P00748); assay: (§2) Inhibition of FXIIa (unknown origin) after 60 secs by spectrophotometry
T3 sequence (whole entry): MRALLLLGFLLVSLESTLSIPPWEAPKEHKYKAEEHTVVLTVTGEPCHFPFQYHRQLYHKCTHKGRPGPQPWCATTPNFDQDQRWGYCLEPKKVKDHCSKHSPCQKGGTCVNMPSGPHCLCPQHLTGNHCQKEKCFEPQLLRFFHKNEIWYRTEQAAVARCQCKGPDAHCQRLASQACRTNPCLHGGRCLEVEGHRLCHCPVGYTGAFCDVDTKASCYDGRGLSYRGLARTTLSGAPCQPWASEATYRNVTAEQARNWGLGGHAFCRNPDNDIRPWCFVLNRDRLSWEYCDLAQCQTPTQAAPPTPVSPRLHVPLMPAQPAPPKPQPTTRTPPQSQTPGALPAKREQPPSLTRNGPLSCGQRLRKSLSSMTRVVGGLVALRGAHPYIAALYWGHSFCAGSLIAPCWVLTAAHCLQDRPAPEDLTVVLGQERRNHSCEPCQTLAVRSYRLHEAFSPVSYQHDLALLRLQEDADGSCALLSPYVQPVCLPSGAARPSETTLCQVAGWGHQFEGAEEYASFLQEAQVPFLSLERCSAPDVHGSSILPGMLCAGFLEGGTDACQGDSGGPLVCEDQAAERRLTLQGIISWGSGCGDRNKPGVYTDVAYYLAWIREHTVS
In short: (§3)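 Chromogenic substrate hydrolysis at pH 7.4 with at least six serially diluted concentrations of the agent. Residual activity is read spectrophotometrically and the IC50 is obtained from a dose–response fit. Substrate levels were set from its KM. Final enzyme/substrate: thrombin 6 nM/50 µM Spectrozyme TH; FXa 1.09 nM/125 µM; FXIIa 5 nM/125 µM; FIXa 89 nM/850 µM.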

Coagulation factor XII = molecular target: T4, Coagulation factor XII (Homo sapiens, UniProt P00748); assay: as §2; in short: as §3
T4 sequence (P00748 whole entry): T3 sequence (whole entry)

Plasma [14] = assay: Anticoagulant activity in human plasma assessed as concentration required to double activated partial […] time; assay type: functional
In short: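 Citrated pooled normal human plasma (90 µL) plus 10 µL of the test agent and 100 µL of prewarmed ellagic acid APTT reagent (0.2% ellagic acid). The mixture is incubated 4 min at 37 °C, then clotting is started with prewarmed 25 mM CaCl2 and read on a fibrometer. Clotting time versus concentration is fitted to a quadratic trend line to get the concentration that doubles it. Water or organic vehicle serves as the blank.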

Prothrombin = Prothrombin (Homo sapiens, UniProt P00734); assay: Inhibition of human thrombin after 60 secs by spectrophotometry; in short: as §3
Blood [15] = assay: Anticoagulant activity in human whole blood assessed as angle alpha at 135 ug/ml by thromboelastography (reference value: 56.4 deg); assay type: functional; in short: as §1
Blood [16] = assay: Anticoagulant activity in human whole blood assessed as clot formation time at 190 ug/ml by thromboelastography (reference value: 6.0 mins); assay type: functional; in short: as §1
Coagulation factor IX = Coagulation factor IX (Homo sapiens, UniProt P00740); assay: Inhibition of human FIXa after 60 secs by spectrophotometry
Sequence of Coagulation factor IX (P00740 47-191 limits assumed): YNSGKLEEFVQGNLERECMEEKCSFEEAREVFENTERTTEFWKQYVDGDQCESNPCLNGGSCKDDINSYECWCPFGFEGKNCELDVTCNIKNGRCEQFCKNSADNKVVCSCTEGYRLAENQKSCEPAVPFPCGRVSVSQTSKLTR
Sequence of Coagulation factor IX (P00740 227-461 limits assumed): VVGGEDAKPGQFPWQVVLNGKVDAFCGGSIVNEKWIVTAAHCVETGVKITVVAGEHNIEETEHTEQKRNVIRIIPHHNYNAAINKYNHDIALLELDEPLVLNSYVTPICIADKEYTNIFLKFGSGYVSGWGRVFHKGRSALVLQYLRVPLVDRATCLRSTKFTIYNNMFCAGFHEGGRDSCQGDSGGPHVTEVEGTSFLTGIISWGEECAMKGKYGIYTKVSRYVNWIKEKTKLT

[17] = molecular target: Coagulation factor XI (Homo sapiens) (UniProt P03951); details: 3 uM
Blood [18] = assay: Anticoagulant activity in human whole blood assessed as angle alpha at 20 ug/ml by thromboelastography (reference value: 56.4 deg); assay type: functional; in short: as §1
Blood [19] = assay: Anticoagulant activity in human whole blood assessed as maximum amplitude at 135 ug/ml by thromboelastography (reference value: 59 mm); assay type: functional; in short: as §1
[20] = molecular target: Coagulation factor XI (Homo sapiens) (UniProt P03951); assay: Inhibition of human FXIa assessed as S-2366 hydrolysis at 300 uM after 10 mins by microplate reader analysis
In short: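 Human FXIa (0.765 nM final) preincubated 10 min at 37 °C with inhibitor or solvent reference in pH 7.4 50 mM Tris-HCl, 150 mM NaCl, 0.1% PEG8000, 0.02% Tween80. S-2366 (345 µM) then added, and initial A405 rate read on a microplate reader. Residual activity is expressed relative to the no-inhibitor control. Highest concentration tested was 300 µM.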

Sequence of Coagulation factor XI (Homo sapiens) (P03951 19-387 limits assumed): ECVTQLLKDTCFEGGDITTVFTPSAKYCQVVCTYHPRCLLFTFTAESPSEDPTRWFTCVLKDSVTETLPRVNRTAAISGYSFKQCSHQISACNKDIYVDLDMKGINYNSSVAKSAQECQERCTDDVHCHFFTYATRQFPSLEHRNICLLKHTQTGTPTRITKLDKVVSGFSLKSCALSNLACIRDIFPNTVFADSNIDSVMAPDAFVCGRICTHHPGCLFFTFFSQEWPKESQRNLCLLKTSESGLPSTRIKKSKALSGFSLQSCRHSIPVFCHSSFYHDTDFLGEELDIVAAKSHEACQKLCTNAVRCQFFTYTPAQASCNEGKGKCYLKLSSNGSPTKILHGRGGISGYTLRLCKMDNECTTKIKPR
Sequence of Coagulation factor XI (Homo sapiens) (P03951 388-625 limits assumed): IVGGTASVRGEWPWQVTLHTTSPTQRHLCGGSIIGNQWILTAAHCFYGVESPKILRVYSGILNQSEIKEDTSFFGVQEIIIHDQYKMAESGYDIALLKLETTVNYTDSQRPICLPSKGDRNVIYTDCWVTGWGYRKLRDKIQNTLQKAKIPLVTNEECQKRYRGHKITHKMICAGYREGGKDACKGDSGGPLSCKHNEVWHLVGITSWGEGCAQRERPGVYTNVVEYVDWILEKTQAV

`O=C(O)C1Cc2c(OS(=O)(=O)O)ccc(OS(=O)(=O)O)c2CN1C(=O)CCCc1cc(OS(=O)(=O)O)ccc1OS(=O)(=O)O` (centres undefined) was tested, and the inhibition [1] was “inactive”.

`O=C(OC[C@H]1O[C@@H](OC(=O)c2cc(OS(=O)(=O)[O-])c(O)c(OS(=O)(=O)[O-])c2)[C@H](OC(=O)c2cc(OS(=O)(=O)[O-])c(O)c(OS(=O)(=O)[O-])c2)[C@@H](OC(=O)c2cc(OS(=O)(=O)[O-])c(O)c(OS(=O)(=O)[O-])c2)[C@@H]1OC(=O)c1cc(OS(=O)(=O)[O-])c(O)c(OS(=O)(=O)[O-])c1)c1cc(OS(=O)(=O)[O-])c(O)c(OS(=O)(=O)[O-])c1.[Na+].[Na+].[Na+].[Na+].[Na+].[Na+].[Na+].[Na+].[Na+].[Na+]` [sulfated pentagalloylglucoside] was tested, and the inhibition (Bos taurus) was “inactive”, the Activity (Blood [2]) was 62 mm and the inhibition [3] was “inactive”. It also gave a Ratio (Plasma [4]) of 18, an Activity (Blood [5]) of 9.4 degree and an IC50 (Coagulation factor X) of 136 µM. For the same compound, the 2PT (Plasma [6]) was 298 µg/mL, the Time (Blood [7]) was 6.6 min and the Time (Blood [8]) was 22.8 min. The Activity (Blood [9]) was 15.1 mm, the Activity (Blood [10]) was 43.5 mm and the inhibition [11] was “inactive”. The Time (Blood [12]) was 87.1 min, the Efficacy [13] was 55.7% and the IC50 (Coagulation factor XII) was 131 µM. It also gave a 2aPTT (Plasma [14]) of 96 µg/mL, an IC50 (Prothrombin) of 622 µM and an Activity (Blood [15]) of 30.6 degree. For the same compound, the Time (Blood [16]) was 37.8 min, the IC50 (Coagulation factor IX) was 582 µM and the Efficacy [17] was 100%. It also gave an Activity (Blood [18]) of 51.4 degree and an Activity (Blood [19]) of 49.8 mm.

With `O=C(CCCc1cc(OS(=O)(=O)O)ccc1OS(=O)(=O)O)N1CCc2c(ccc(OS(=O)(=O)O)c2OS(=O)(=O)O)C1` the inhibition [1] was “inactive”.

With `COc1cc([C@H]2Oc3cc([C@H]4Oc5cc(OS(=O)(=O)O)cc(O)c5C(=O)[C@@H]4OS(=O)(=O)O)ccc3O[C@@H]2COS(=O)(=O)O)ccc1OS(=O)(=O)O` the inhibition [1] was “inactive”.

`O=C(CCc1cc(OS(=O)(=O)O)ccc1OS(=O)(=O)O)N1CCc2cc(OS(=O)(=O)O)c(OS(=O)(=O)O)cc2C1` was tested, and the inhibition [1] was “inactive”.

In the case of `O=C(OC[C@H]1O[C@@H](OC(=O)c2cc(O)c(O)c(O)c2)[C@H](OC(=O)c2cc(O)c(O)c(O)c2)[C@@H](OC(=O)c2cc(O)c(O)c(O)c2)[C@@H]1OC(=O)c1cc(O)c(O)c(O)c1)c1cc(O)c(O)c(O)c1`, the inhibition [20] is reported as “inactive”.

In the case of `O=C(O)C1Cc2c(OS(=O)(=O)O)ccc(OS(=O)(=O)O)c2CN1C(=O)CCc1cc(OS(=O)(=O)O)ccc1OS(=O)(=O)O` (centres undefined), the inhibition [1] is reported as “inactive”.

In the case of `O=C(O)C1Cc2cc(OS(=O)(=O)O)c(OS(=O)(=O)O)cc2CN1C(=O)CCCc1cc(OS(=O)(=O)O)ccc1OS(=O)(=O)O` (centres undefined), the inhibition [1] is reported as “inactive”.

In the case of `O=C(O)C1Cc2c(OS(=O)(=O)O)ccc(OS(=O)(=O)O)c2CN1C(=O)CCCCc1cc(OS(=O)(=O)O)ccc1OS(=O)(=O)O` (centres undefined), the inhibition [1] is reported as “inactive”.

In the case of `O=C(O)C1Cc2cc(OS(=O)(=O)O)c(OS(=O)(=O)O)cc2CN1C(=O)CCCCc1cc(OS(=O)(=O)O)ccc1OS(=O)(=O)O` (centres undefined), the inhibition [1] is reported as “inactive”.

In the case of `O=C(/C=C/c1ccc(OS(=O)(=O)O)c(OS(=O)(=O)O)c1)O[C@@H]1C[C@](O)(C(=O)O)C[C@@H](OS(=O)(=O)O)[C@H]1OS(=O)(=O)O`, the inhibition [1] is reported as “inactive”.

With `O=C(O)C1Cc2cc(OS(=O)(=O)O)c(OS(=O)(=O)O)cc2CN1C(=O)CCc1cc(OS(=O)(=O)O)ccc1OS(=O)(=O)O` (centres undefined) the inhibition [1] was “inactive”.
